Reference: ChEMBL document CHEMBL4689842, “EUbOPEN Chemogenomics Library wave 1” (2021)

Tested on: Fibroblast
Experiment: Multiplex assay against human fibroblast
Format: toxicity, cell-based
How it was run: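 Compound was added to live cells that had been stained at seeding with Hoechst33342, BioTracker Green Microtubule Cytoskeleton Dye, MitoTracker Red and Annexin V Alexa Fluor 680, and imaging followed on a CQ1 microscope at 37°C and 5% CO2. CellPathfinder machine-learning gating divided cells into Hoechst high-intensity objects or normal cells, normal cells into healthy, pyknosed or fragmented nuclei, and pyknosed cells into mitotic or apoptotic. Tubulin, mitochondrial-mass and membrane-permeability phenotypes are per cents of healthy-nucleus cells.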

[1] = 12 h, 1 µM, compound concentration 1 uM, replicate 1
[2] = 12 h, 1 µM, compound concentration 1 uM, replicate 2
[3] = 12 h, 10 µM, compound concentration 10 uM, replicate 1
[4] = 12 h, 10 µM, compound concentration 10 uM, replicate 2
[5] = 24 h, 1 µM, compound concentration 1 uM, replicate 1
[6] = 24 h, 1 µM, compound concentration 1 uM, replicate 2
[7] = 24 h, 10 µM, compound concentration 10 uM, replicate 1
[8] = 24 h, 10 µM, compound concentration 10 uM, replicate 2
[9] = 48 h, 1 µM, compound concentration 1 uM, replicate 1
[10] = 48 h, 1 µM, compound concentration 1 uM, replicate 2
[11] = 48 h, 10 µM, compound concentration 10 uM, replicate 1
[12] = 48 h, 10 µM, compound concentration 10 uM, replicate 2

SMILES: CC(C)(C)NC[C@H](O)COc1nsnc1N1CCOCC1 [TIMOLOL]
- Population Apoptotic (%) [1]: 71%
- Population Fragmented Nuclei (%) [1]: 22%
- Population Healthy Nuclei (%) [1]: 51%
- Population Hoechst High Intensity Objects (%) [1]: 14%
- Population Membrane Permeable-Phenotype (%) [1]: 14%
- Population Mitochondria Different-Phenotype (%) [1]: 1%
- Population Mitotic Cells (%) [1]: 28%
- Population Normal (%) [1]: 85%
- Population Pyknosed Nuclei (%) [1]: 25%
- Population Tubulin-Different-Phenotype (%) [1]: 25%
- Population Apoptotic (%) [2]: 100%
- Population Fragmented Nuclei (%) [2]: 5%
- Population Healthy Nuclei (%) [2]: 88%
- Population Hoechst High Intensity Objects (%) [2]: 8%
- Population Membrane Permeable-Phenotype (%) [2]: 8%
- Population Mitochondria Different-Phenotype (%) [2]: 11%
- Population Mitotic Cells (%) [2]: 0%
- Population Normal (%) [2]: 92%
- Population Pyknosed Nuclei (%) [2]: 5%
- Population Tubulin-Different-Phenotype (%) [2]: 18%
- Population Apoptotic (%) [3]: 60%
- Population Fragmented Nuclei (%) [3]: 28%
- Population Healthy Nuclei (%) [3]: 40%
- Population Hoechst High Intensity Objects (%) [3]: 14%
- Population Membrane Permeable-Phenotype (%) [3]: 33%
- Population Mitochondria Different-Phenotype (%) [3]: 0%
- Population Mitotic Cells (%) [3]: 39%
- Population Normal (%) [3]: 85%
- Population Pyknosed Nuclei (%) [3]: 31%
- Population Tubulin-Different-Phenotype (%) [3]: 47%
- Total Cell Count [3]: 105
- Population Apoptotic (%) [4]: 33%
- Population Fragmented Nuclei (%) [4]: 8%
- Population Healthy Nuclei (%) [4]: 79%
- Population Hoechst High Intensity Objects (%) [4]: 3%
- Population Membrane Permeable-Phenotype (%) [4]: 4%
- Population Mitochondria Different-Phenotype (%) [4]: 7%
- Population Mitotic Cells (%) [4]: 66%
- Population Normal (%) [4]: 96%
- Population Pyknosed Nuclei (%) [4]: 11%
- Population Tubulin-Different-Phenotype (%) [4]: 4%
- Population Apoptotic (%) [5]: 60%
- Population Fragmented Nuclei (%) [5]: 19%
- Population Healthy Nuclei (%) [5]: 53%
- Population Hoechst High Intensity Objects (%) [5]: 12%
- Population Membrane Permeable-Phenotype (%) [5]: 26%
- Population Mitochondria Different-Phenotype (%) [5]: 0%
- Population Mitotic Cells (%) [5]: 39%
- Population Normal (%) [5]: 87%
- Population Pyknosed Nuclei (%) [5]: 27%
- Population Tubulin-Different-Phenotype (%) [5]: 30%
- Population Apoptotic (%) [6]: 50%
- Population Fragmented Nuclei (%) [6]: 11%
- Population Healthy Nuclei (%) [6]: 81%
- Population Hoechst High Intensity Objects (%) [6]: 5%
- Population Membrane Permeable-Phenotype (%) [6]: 2%
- Population Mitochondria Different-Phenotype (%) [6]: 18%
- Population Mitotic Cells (%) [6]: 50%
- Population Normal (%) [6]: 94%
- Population Pyknosed Nuclei (%) [6]: 6%
- Population Tubulin-Different-Phenotype (%) [6]: 21%
- Population Apoptotic (%) [7]: 65%
- Population Fragmented Nuclei (%) [7]: 22%
- Population Healthy Nuclei (%) [7]: 49%
- Population Hoechst High Intensity Objects (%) [7]: 16%
- Population Membrane Permeable-Phenotype (%) [7]: 58%
- Population Mitochondria Different-Phenotype (%) [7]: 2%
- Population Mitotic Cells (%) [7]: 34%
- Population Normal (%) [7]: 83%
- Population Pyknosed Nuclei (%) [7]: 27%
- Population Tubulin-Different-Phenotype (%) [7]: 58%
- Total Cell Count [7]: 99
- Population Apoptotic (%) [8]: 41%
- Population Fragmented Nuclei (%) [8]: 7%
- Population Healthy Nuclei (%) [8]: 81%
- Population Hoechst High Intensity Objects (%) [8]: 2%
- Population Membrane Permeable-Phenotype (%) [8]: 3%
- Population Mitochondria Different-Phenotype (%) [8]: 5%
- Population Mitotic Cells (%) [8]: 58%
- Population Normal (%) [8]: 97%
- Population Pyknosed Nuclei (%) [8]: 11%
- Population Tubulin-Different-Phenotype (%) [8]: 4%
- Population Apoptotic (%) [9]: 64%
- Population Fragmented Nuclei (%) [9]: 29%
- Population Healthy Nuclei (%) [9]: 53%
- Population Hoechst High Intensity Objects (%) [9]: 10%
- Population Membrane Permeable-Phenotype (%) [9]: 22%
- Population Mitochondria Different-Phenotype (%) [9]: 2%
- Population Mitotic Cells (%) [9]: 35%
- Population Normal (%) [9]: 89%
- Population Pyknosed Nuclei (%) [9]: 16%
- Population Tubulin-Different-Phenotype (%) [9]: 34%
- Population Apoptotic (%) [10]: 33%
- Population Fragmented Nuclei (%) [10]: 12%
- Population Healthy Nuclei (%) [10]: 84%
- Population Hoechst High Intensity Objects (%) [10]: 15%
- Population Membrane Permeable-Phenotype (%) [10]: 14%
- Population Mitochondria Different-Phenotype (%) [10]: 1%
- Population Mitotic Cells (%) [10]: 66%
- Population Normal (%) [10]: 84%
- Population Pyknosed Nuclei (%) [10]: 3%
- Population Tubulin-Different-Phenotype (%) [10]: 23%
- Total Cell Count [10]: 106
- Population Apoptotic (%) [11]: 47%
- Population Fragmented Nuclei (%) [11]: 34%
- Population Healthy Nuclei (%) [11]: 45%
- Population Hoechst High Intensity Objects (%) [11]: 16%
- Population Membrane Permeable-Phenotype (%) [11]: 51%
- Population Mitochondria Different-Phenotype (%) [11]: 0%
- Population Mitotic Cells (%) [11]: 52%
- Population Normal (%) [11]: 83%
- Population Pyknosed Nuclei (%) [11]: 19%
- Population Tubulin-Different-Phenotype (%) [11]: 42%
- Total Cell Count [11]: 118
- Population Apoptotic (%) [12]: 33%
- Population Fragmented Nuclei (%) [12]: 16%
- Population Healthy Nuclei (%) [12]: 77%
- Population Hoechst High Intensity Objects (%) [12]: 9%
- Population Membrane Permeable-Phenotype (%) [12]: 8%
- Population Mitochondria Different-Phenotype (%) [12]: 2%
- Population Mitotic Cells (%) [12]: 66%
- Population Normal (%) [12]: 90%
- Population Pyknosed Nuclei (%) [12]: 5%
- Population Tubulin-Different-Phenotype (%) [12]: 29%
